Measured values taken from ChEMBL document CHEMBL1649558, “Antiviral activity of chloroquine against human coronavirus OC43 infection in newborn mice” (Antimicrob Agents Chemother, 2009).

Key:
Human coronavirus OC43 [1] = experiment: Antiviral activity against Human coronavirus OC43 infected in pregnant C57BL/6 mouse assessed as survival rate at 15 mg/kg, sc administered postpartum; assay type: functional; conditions: Betacoronavirus 1, sc, route subcutaneous
How it was run: (§1)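 Pregnant C57BL/6 dams were given chloroquine subcutaneously (200 μl; 1, 5 or 15 mg/kg) prepartum or postpartum; controls were untreated. Five-day-old pups were inoculated intracerebrally with 1 × 10³ HCoV-OC43 copies in 10 μl. Mortality was monitored daily, and survivors were followed for 60 days. Survival is surviving pups over total pups; curves were compared by log-rank test.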

Human coronavirus OC43 [2] = experiment: Antiviral activity against Human coronavirus OC43 infected in human HRT18 cells assessed as decrease in viral load at 10 uM treated at the time of infection measured after 28 hrs by qRT-PCR analysis relative to control; assay type: functional
How it was run: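 Subconfluent HRT-18 monolayers were infected with 4 × 10⁷ HCoV-OC43 genome equivalents/ml, adsorbed 30 min, and washed five times with MEM. Chloroquine (10 μM) was added at infection or at later time points. Supernatant viral RNA was quantified by qRT-PCR at 28 h postinfection. Two independent experiments in duplicate; mean ± SEM.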

Human coronavirus OC43 [3] = experiment: Antiviral activity against Human coronavirus OC43 infected in human HRT18 cells after 4 days by qRT-PCR analysis; assay type: functional, cell-based; conditions: Betacoronavirus 1, HRT-18, 96 h
How it was run: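 HRT-18 cells were seeded and grown 4 days, then infected with 1 × 10⁶ HCoV-OC43 copies/ml in MEM with 2% FCS, with chloroquine at 0.032–500 μM. After 4 days at 37°C in 5% CO₂, viral RNA in the supernatant was quantified by qRT-PCR against a cRNA standard curve. EC50 is the concentration halving the viral RNA increase relative to untreated infected cells.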

Human coronavirus OC43 [4] = experiment: Antiviral activity against Human coronavirus OC43 infected in new born C57BL/6 mouse assessed as survival rate at 1 mg/kg, sc transfered via maternal milk after administration to pregnant mouse; assay type: functional; conditions: Betacoronavirus 1, sc, route subcutaneous; how it was run: as §1
Human coronavirus OC43 [5] = experiment: Antiviral activity against Human coronavirus OC43 infected in new born C57BL/6 mouse assessed as survival rate at 15 mg/kg, sc transfered via placenta after administration to pregnant mouse; assay type: functional; conditions: Betacoronavirus 1, sc, route subcutaneous
Human coronavirus OC43 [6] = experiment: Antiviral activity against Human coronavirus OC43 infected in new born C57BL/6 mouse assessed as survival rate at 1 mg/kg, sc transfered via placenta after administration to pregnant mouse; assay type: functional; conditions: Betacoronavirus 1, sc, route subcutaneous; how it was run: as §1
Human coronavirus OC43 [7] = experiment: Antiviral activity against Human coronavirus OC43 infected in pregnant C57BL/6 mouse assessed as survival rate at 5 mg/kg, sc administered prepartum; assay type: functional; conditions: Betacoronavirus 1, sc, route subcutaneous; how it was run: as §1
Human coronavirus OC43 [8] = experiment: Antiviral activity against Human coronavirus OC43 infected in pregnant C57BL/6 mouse assessed as survival rate at 5 mg/kg, sc administered postpartum; assay type: functional; conditions: Betacoronavirus 1, sc, route subcutaneous; how it was run: as §1
[9] = Selectivity index, ratio of CC50 for human HRT18 cells to EC50 for Human coronavirus OC43 infected in human HRT18 cells; assay type: toxicity, cell-based; conditions: read-out: Ratio CC50/EC50
How it was run: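 Index = CC50/EC50. For the EC50, HRT-18 cells were seeded at 6 × 10⁴ per well and grown 4 days. They were then infected with 1 × 10⁶ OC43 copies/ml in 2% serum MEM with 0.032–500 μM compound for 4 days at 37°C. Supernatant RNA was measured by qRT-PCR against a cRNA standard curve. The CC50 came from the MTS viability assay at 4 days.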

Human coronavirus OC43 [10] = experiment: Antiviral activity against Human coronavirus OC43 infected in pregnant C57BL/6 mouse assessed as survival rate at 1 mg/kg, sc administered postpartum; assay type: functional; conditions: Betacoronavirus 1, sc, route subcutaneous; how it was run: as §1
Human coronavirus OC43 [11] = experiment: Antiviral activity against Human coronavirus OC43 infected in new born C57BL/6 mouse assessed as survival rate at 5 mg/kg, sc transfered via maternal milk after administration to pregnant mouse; assay type: functional; conditions: Betacoronavirus 1, sc, route subcutaneous; how it was run: as §1
Human coronavirus OC43 [12] = experiment: Antiviral activity against Human coronavirus OC43 infected in pregnant C57BL/6 mouse assessed as survival rate at 15 mg/kg, sc administered prepartum; assay type: functional; conditions: Betacoronavirus 1, sc, route subcutaneous; how it was run: as §1
Human coronavirus OC43 [13] = experiment: Antiviral activity against Human coronavirus OC43 infected in new born C57BL/6 mouse assessed as survival rate at 15 mg/kg, sc transfered via maternal milk after administration to pregnant mouse; assay type: functional; conditions: Betacoronavirus 1, sc, route subcutaneous
[14] = Cytotoxicity against human HRT18 cells after 4 days by MTS assay; assay type: cell-based, HRT-18
How it was run: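 HRT-18 cells grown in MEM with 10% fetal calf serum, 1% L-glutamine and 1.4% sodium bicarbonate were exposed to a range of compound concentrations for 4 days at 37°C, 5% CO₂. Viable cells were quantified by MTS reduction to formazan, read at 492 nm. CC50 is the concentration reducing viability by 50%.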

Human coronavirus OC43 [15] = experiment: Antiviral activity against Human coronavirus OC43 infected in new born C57BL/6 mouse assessed as survival rate at 5 mg/kg, sc transfered via placenta after administration to pregnant mouse; assay type: functional; conditions: Betacoronavirus 1, sc, route subcutaneous; how it was run: as §1
Human coronavirus OC43 [16] = experiment: Antiviral activity against Human coronavirus OC43 infected in pregnant C57BL/6 mouse assessed as survival rate at 1 mg/kg, sc administered prepartum; assay type: functional; conditions: Betacoronavirus 1, sc, route subcutaneous; how it was run: as §1

CCN(CC)CCCC(C)Nc1ccnc2cc(Cl)ccc12.O=P(O)(O)O.O=P(O)(O)O (stereo unspecified) [CHLOROQUINE PHOSPHATE]
survival at 15 mg/kg (Human coronavirus OC43 [1]): 97.4%
fold change (FC) (Human coronavirus OC43 [2]): 100
EC50 (Human coronavirus OC43 [3]): 0.306 µM
survival at 1 mg/kg (Human coronavirus OC43 [4]): 0%
survival at 15 mg/kg (Human coronavirus OC43 [5]): 100%
survival at 1 mg/kg (Human coronavirus OC43 [6]): 33.3%
survival at 5 mg/kg (Human coronavirus OC43 [7]): 92.9%
survival at 5 mg/kg (Human coronavirus OC43 [8]): 83.3%
selectivity ratio [9]: 1370
survival at 1 mg/kg (Human coronavirus OC43 [10]): 0%
survival at 5 mg/kg (Human coronavirus OC43 [11]): 83.3%
survival at 15 mg/kg (Human coronavirus OC43 [12]): 100%
survival at 15 mg/kg (Human coronavirus OC43 [13]): 97.4%
CC50 at 96 h [14]: 419 µM
survival at 5 mg/kg (Human coronavirus OC43 [15]): 92.9%
survival at 1 mg/kg (Human coronavirus OC43 [16]): 33.3%
